# Experimental data as given in ChEMBL document CHEMBL4689842, “EUbOPEN Chemogenomics Library wave 1” (2021).
# System: Fibroblast
# Test: Multiplex assay against human fibroblast
# Format: toxicity, cell-based
# Procedure, shortened: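 Live cells carried four stains from seeding: Hoechst33342, BioTracker Green Microtubule Cytoskeleton Dye, MitoTracker Red and Annexin V Alexa Fluor 680. They were imaged on a CQ1 microscope at 37°C and 5% CO2 after compound addition. Using CellPathfinder machine-learning gating, cells were split into Hoechst high-intensity objects or normal cells, normal cells into healthy, pyknosed or fragmented nuclei, and pyknosed cells into mitotic or apoptotic; tubulin, mitochondrial-mass and membrane-permeability phenotypes are per cents of healthy-nucleus cells.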
# [1] = 12 h, 1 µM, compound concentration 1 uM, replicate 1
# [2] = 12 h, 1 µM, compound concentration 1 uM, replicate 2
# [3] = 12 h, 10 µM, compound concentration 10 uM, replicate 1
# [4] = 12 h, 10 µM, compound concentration 10 uM, replicate 2
# [5] = 24 h, 1 µM, compound concentration 1 uM, replicate 1
# [6] = 24 h, 1 µM, compound concentration 1 uM, replicate 2
# [7] = 24 h, 10 µM, compound concentration 10 uM, replicate 1
# [8] = 24 h, 10 µM, compound concentration 10 uM, replicate 2
# [9] = 48 h, 1 µM, compound concentration 1 uM, replicate 1
# [10] = 48 h, 1 µM, compound concentration 1 uM, replicate 2
# [11] = 48 h, 10 µM, compound concentration 10 uM, replicate 1
# [12] = 48 h, 10 µM, compound concentration 10 uM, replicate 2
structure (smiles),measurement,setting,value
CN(c1cc(C(F)(F)F)nc(OCCC(=O)O)n1)c1cccc2c1CCC2,Population Apoptotic (%),[1],70%
same,Population Fragmented Nuclei (%),[1],18%
same,Population Healthy Nuclei (%),[1],47%
same,Population Hoechst High Intensity Objects (%),[1],11%
same,Population Membrane Permeable-Phenotype (%),[1],17%
same,Population Mitochondria Different-Phenotype (%),[1],6%
same,Population Mitotic Cells (%),[1],29%
same,Population Normal (%),[1],88%
same,Population Pyknosed Nuclei (%),[1],33%
same,Population Tubulin-Different-Phenotype (%),[1],27%
same,Total Cell Count,[1],136
same,Population Apoptotic (%),[2],0%
same,Population Fragmented Nuclei (%),[2],9%
same,Population Healthy Nuclei (%),[2],80%
same,Population Hoechst High Intensity Objects (%),[2],12%
same,Population Membrane Permeable-Phenotype (%),[2],4%
same,Population Mitochondria Different-Phenotype (%),[2],20%
same,Population Mitotic Cells (%),[2],100%
same,Population Normal (%),[2],87%
same,Population Pyknosed Nuclei (%),[2],9%
same,Population Tubulin-Different-Phenotype (%),[2],28%
same,Total Cell Count,[2],65
same,Population Apoptotic (%),[3],61%
same,Population Fragmented Nuclei (%),[3],23%
same,Population Healthy Nuclei (%),[3],49%
same,Population Hoechst High Intensity Objects (%),[3],11%
same,Population Membrane Permeable-Phenotype (%),[3],25%
same,Population Mitochondria Different-Phenotype (%),[3],6%
same,Population Mitotic Cells (%),[3],38%
same,Population Normal (%),[3],88%
same,Population Pyknosed Nuclei (%),[3],27%
same,Population Tubulin-Different-Phenotype (%),[3],26%
same,Total Cell Count,[3],172
same,Population Apoptotic (%),[4],0%
same,Population Fragmented Nuclei (%),[4],13%
same,Population Healthy Nuclei (%),[4],86%
same,Population Hoechst High Intensity Objects (%),[4],14%
same,Population Membrane Permeable-Phenotype (%),[4],4%
same,Population Mitochondria Different-Phenotype (%),[4],10%
same,Population Mitotic Cells (%),[4],0%
same,Population Normal (%),[4],85%
same,Population Pyknosed Nuclei (%),[4],0%
same,Population Tubulin-Different-Phenotype (%),[4],30%
same,Total Cell Count,[4],71
same,Population Apoptotic (%),[5],54%
same,Population Fragmented Nuclei (%),[5],26%
same,Population Healthy Nuclei (%),[5],46%
same,Population Hoechst High Intensity Objects (%),[5],11%
same,Population Membrane Permeable-Phenotype (%),[5],28%
same,Population Mitochondria Different-Phenotype (%),[5],7%
same,Population Mitotic Cells (%),[5],45%
same,Population Normal (%),[5],88%
same,Population Pyknosed Nuclei (%),[5],27%
same,Population Tubulin-Different-Phenotype (%),[5],30%
same,Total Cell Count,[5],129
same,Population Apoptotic (%),[6],0%
same,Population Fragmented Nuclei (%),[6],4%
same,Population Healthy Nuclei (%),[6],95%
same,Population Hoechst High Intensity Objects (%),[6],8%
same,Population Membrane Permeable-Phenotype (%),[6],2%
same,Population Mitochondria Different-Phenotype (%),[6],13%
same,Population Mitotic Cells (%),[6],0%
same,Population Normal (%),[6],91%
same,Population Pyknosed Nuclei (%),[6],0%
same,Total Cell Count,[6],68
same,Population Apoptotic (%),[7],56%
same,Population Fragmented Nuclei (%),[7],14%
same,Population Healthy Nuclei (%),[7],60%
same,Population Hoechst High Intensity Objects (%),[7],7%
same,Population Membrane Permeable-Phenotype (%),[7],21%
same,Population Mitochondria Different-Phenotype (%),[7],3%
same,Population Mitotic Cells (%),[7],43%
same,Population Normal (%),[7],92%
same,Population Pyknosed Nuclei (%),[7],25%
same,Population Tubulin-Different-Phenotype (%),[7],34%
same,Total Cell Count,[7],198
same,Population Apoptotic (%),[8],0%
same,Population Fragmented Nuclei (%),[8],13%
same,Population Healthy Nuclei (%),[8],81%
same,Population Hoechst High Intensity Objects (%),[8],13%
same,Population Membrane Permeable-Phenotype (%),[8],3%
same,Population Mitochondria Different-Phenotype (%),[8],13%
same,Population Mitotic Cells (%),[8],100%
same,Population Normal (%),[8],86%
same,Population Pyknosed Nuclei (%),[8],5%
same,Population Tubulin-Different-Phenotype (%),[8],44%
same,Total Cell Count,[8],79
same,Population Apoptotic (%),[9],51%
same,Population Fragmented Nuclei (%),[9],35%
same,Population Healthy Nuclei (%),[9],41%
same,Population Hoechst High Intensity Objects (%),[9],20%
same,Population Membrane Permeable-Phenotype (%),[9],32%
same,Population Mitochondria Different-Phenotype (%),[9],2%
same,Population Mitotic Cells (%),[9],48%
same,Population Normal (%),[9],79%
same,Population Pyknosed Nuclei (%),[9],23%
same,Population Tubulin-Different-Phenotype (%),[9],38%
same,Total Cell Count,[9],147
same,Population Apoptotic (%),[10],33%
same,Population Fragmented Nuclei (%),[10],19%
same,Population Healthy Nuclei (%),[10],76%
same,Population Hoechst High Intensity Objects (%),[10],10%
same,Population Membrane Permeable-Phenotype (%),[10],16%
same,Population Mitochondria Different-Phenotype (%),[10],0%
same,Population Mitotic Cells (%),[10],66%
same,Population Normal (%),[10],90%
same,Population Pyknosed Nuclei (%),[10],4%
same,Population Tubulin-Different-Phenotype (%),[10],30%
same,Total Cell Count,[10],80
same,Population Apoptotic (%),[11],54%
same,Population Fragmented Nuclei (%),[11],25%
same,Population Healthy Nuclei (%),[11],67%
same,Population Hoechst High Intensity Objects (%),[11],14%
same,Population Membrane Permeable-Phenotype (%),[11],14%
same,Population Mitochondria Different-Phenotype (%),[11],3%
same,Population Mitotic Cells (%),[11],45%
same,Population Normal (%),[11],85%
same,Population Pyknosed Nuclei (%),[11],7%
same,Population Tubulin-Different-Phenotype (%),[11],19%
same,Total Cell Count,[11],175
same,Population Apoptotic (%),[12],40%
same,Population Fragmented Nuclei (%),[12],22%
same,Population Healthy Nuclei (%),[12],73%
same,Population Hoechst High Intensity Objects (%),[12],10%
same,Population Membrane Permeable-Phenotype (%),[12],15%
same,Population Mitochondria Different-Phenotype (%),[12],4%
same,Population Mitotic Cells (%),[12],60%
same,Population Normal (%),[12],89%
same,Population Pyknosed Nuclei (%),[12],4%
same,Population Tubulin-Different-Phenotype (%),[12],34%
same,Total Cell Count,[12],125
